Screening data from PubChem BioAssay.
MDM2 E3 inh – MDM2-luciferase reporter signal enhancers, primary screen, MDM2 E3 ligase inhibitor project, cell-based, luminescence, 1536-well | signal enhancement, % at 5 µM | AID 1230, 2008 | E3 ubiquitin-protein ligase Mdm2 (Homo sapiens), Q00987 | cell-based MDM2 ubiquitination luciferase reporter, 2 h; 0 = plate control, 100 = twice control, blank-subtracted | 210,000 compounds, 0.11% hits;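 active = signal enhancement of 30% or more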;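 note: luminescence tracks abundance of the self-degrading MDM2-luciferase fusion protein; higher signal means inhibition of MDM2 E3 ligase activity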
Target sequence (Q00987 whole entry, looked up, the tested form may be a part): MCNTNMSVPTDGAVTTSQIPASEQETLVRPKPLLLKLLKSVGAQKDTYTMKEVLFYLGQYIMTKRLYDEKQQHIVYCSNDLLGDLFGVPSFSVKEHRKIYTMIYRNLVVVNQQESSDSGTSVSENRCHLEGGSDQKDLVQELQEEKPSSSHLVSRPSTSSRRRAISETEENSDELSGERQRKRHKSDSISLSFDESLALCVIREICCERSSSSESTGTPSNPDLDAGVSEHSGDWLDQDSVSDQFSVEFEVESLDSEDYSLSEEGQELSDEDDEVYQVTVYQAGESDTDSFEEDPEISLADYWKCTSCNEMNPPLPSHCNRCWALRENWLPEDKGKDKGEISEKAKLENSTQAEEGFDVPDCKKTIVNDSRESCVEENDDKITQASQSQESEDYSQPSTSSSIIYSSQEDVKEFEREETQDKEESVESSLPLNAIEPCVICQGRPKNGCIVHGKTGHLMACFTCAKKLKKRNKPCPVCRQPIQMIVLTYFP
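Buffer or medium: Cells held in DMEM | Assay system: Stable mammalian line carrying autodegrading MDM2–luciferase fusion reporter | Quantity: 2000 cells/well | Times: 4 h settle plus 2 h compound, 37 °C | Doses: One concentration, 5 µM, with 0.2% DMSO | Technique: Luminescence with SteadyLite reagent, 15 min at room temperature | Benchmarks: Plate controls and plate blanks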
UPR CHOP act – activators of apoptotic CHOP UPR arm, primary screen, cell-based, CHO-CHOP luciferase reporter, luminescence, uHTS. activation, % at 10 µM. 330,000 compounds, 0.34% hits. UPR activation; percent of tunicamycin response over DMSO baseline. AID 449763, 2010;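 active = at 10 µM dose, activation of 40% or more, normalized to positive control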;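 note: 100% = tunicamycin at 10 µg/mL and 0% = DMSO alone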
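System: CHO-CHOP luciferase reporter cell line; amount: 500 cells/well; buffer or medium: F12 medium containing 10% fetal bovine serum; incubation: 6 h compound exposure at 37 °C after overnight seeding; measured by: luciferase luminescence after 10 min with Steady-Glo reagent; evaluation: % reporter activation, DMSO baseline versus tunicamycin full activation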
B2AR ag – beta2AR agonists driving receptor internalization, primary screen, cell-based, FAP fluorogen, flow cytometry. Beta-2 adrenergic receptor (Homo sapiens), P07550. Am2.2-beta2AR cells. response, % (no concentration beside the values). 340,000 compounds, 0.43% hits. AID 504454, 2011;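 active = response above a set limit, near 3 SD of response in nonfluorescent compounds, cut at about 42% in these data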
Dynein cargo inh – inhibitors of GR-EGFP nuclear translocation, primary screen, dynein cargo transport inhibitor project, imaging, high-content, 3617.4 mouse cells; test concentration mostly 20 µM; stimulated with dexamethasone, 1 µM; active compounds read low; z-score, hits read low; 220,000 compounds, 0.47% hits;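 active = plate z-score of nuclear minus cytoplasmic receptor signal below a set negative limit, without overly bright fluorescence or cell loss, cut at about -3.5 in these data, passing the limit was not always enough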;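 note: z-score of nuclear minus cytoplasmic ring GR-EGFP intensity difference per well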
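Buffer or medium: tet-free, stripped-serum medium; reagent: dexamethasone at 1.0 µM final, 30 min; incubation: 48 h induction, 1 h compound, 30 min dex at 37 °C; measured by: formaldehyde fixation, Hoechst nuclear stain, 10x automated fluorescence imaging; read-out: nuclear-to-cytoplasmic GR-EGFP distribution per well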
UPR XBP1 act – activators of adaptive XBP1 UPR arm, primary screen, cell-based, CHO-XBP1 luciferase reporter, luminescence, uHTS | IRE1-XBP1 UPR activation; percent of tunicamycin response, DMSO as zero | activation, % at 20 µM | 330,000 compounds, 0.33% hits | AID 463104, 2010;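 active = versus positive control, 20 µM dose yields 30% or more activation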;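 note: 100% = tunicamycin at 10 µg/mL and 0% = DMSO only wells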
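Test system: CHO-XBP1 luciferase reporter cells | Buffer or medium: Serum-containing F12 medium, 10% FBS | Schedule: 6 h compound exposure at 37 °C, 5% CO2 | Detection: Steady-Glo luciferase glow luminescence, 10 min after reagent addition | Read-out basis: Activation, % of tunicamycin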
Mdm2 MdmX PPI – inhibitors of human Mdm2-MdmX association, primary screen, cell-based, luminescence, split luciferase, SaOS-2, uHTS. Protein Mdm4 (Homo sapiens) + E3 ubiquitin-protein ligase Mdm2 (Homo sapiens), …. SaOS-2 split-luciferase Mdm2/MdmX complementation. inhibition, % at 8 µM. 330,000 compounds, 3% hits. AID 485346, 2010;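 active = inhibition of at least 50% at 8 µM in the primary screen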
XBP1 UPR conf – IRE1-XBP1 UPR arm activators, confirmation, cell-based, CHO-XBP1 luciferase reporter, luminescence, single concentration; shares compounds with UPR XBP1 act; AID 485299, 2010; activation, % at 20 µM; 1,000 compounds, 63% hits;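 active = reporter signal at least 30% of the positive control's activation in two or more of four replicate wells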;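 note: plate controls were DMSO negative control for no effect and tunicamycin 10 µg/mL positive control for full effect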
Mdm2-MdmX conf – Mdm2-MdmX complex disruptors, retested hits, confirmation, luminescence, single concentration; shares compounds with Mdm2 MdmX PPI; Mdm2-MdmX binding, luminescent assay; inhibition, % at 8 µM; 10,000 compounds, 55% hits; in the data active = inhibition above about 40%
Full FLuc ctr – full-length luciferase signal inhibition, confirmation, counter-screen for Mdm2/MdmX interaction inhibitor project, cell-based, single concentration, SaOS-2; shares compounds with Mdm2 MdmX PPI; SaOS-2 full-length luciferase counterscreen, luminescence; inhibition, % at 8 µM; 6,200 compounds, 77% hits;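 active = mean inhibition at 8 µM reaching about 37%, which flags the compound as non-specific, limit read from the data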;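 note: p53-null SaOS-2 cells with luciferase driven by a doxycycline-inducible promoter; compound on cells about two nights before reading with doxycycline added after day one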
The depositor's hits bear a star; · = no result shown. This is a sample that favours compounds with a hit; in the whole collection about 3.7% have one here.

SMILES | MDM2 E3 inh | UPR CHOP act | B2AR ag | Dynein cargo inh | UPR XBP1 act | Mdm2 MdmX PPI | Mdm2-MdmX conf | Full FLuc ctr | others
CC(C)CNC(=O)c1c(N)n(Cc2ccc3c(c2)OCO3)c2nc3ccccc3nc12 | -2 | 3 | -1 | -0.14 | 5 | 61* | 15 | ·
Cc1ccc2c(c1)[C@@H]1CN(C)CC[C@@H]1N2C(=O)Nc1cccc(C(F)(F)F)c1 | -15 | 1 | 10 | 1.1 | 0 | 52* | 20 | ·
C=C1C(C)C2C(Cc3ccccc3)NC(=O)C23C(OC(C)=O)C=CC(C)(O)CC(C)CC=CC3C1O (centres undefined) | · | · | 30 | · | · | · | · | ·
O=C1/C(=C\c2ccccc2)C2OCC=C3CN4CCC56c7ccccc7N1C5C2C3CC46 (centres undefined) | · | 0 | 1 | -0.27 | -5 | 71* | 51* | 70*
COc1ccc(-c2nn(CCC#N)cc2C(=O)Nc2ccc(C(C)=O)cc2)cc1[N+](=O)[O-] | · | 0 | -6 | · | -2 | 24 | · | ·
Cc1ccccc1Cc1c(C)nc2nc(SCC(=O)N3CCC4(CC3)OCCO4)nn2c1C | -10 | 0 | 3 | 0.59 | 1 | -20 | · | ·
CCCCn1c(=O)c(C(=O)NCc2ccccc2)c(O)c2ccccc21 | · | 0 | 6 | · | -6 | 18 | · | ·
Cc1ccc2c(c1)C1CN(C)CCC1N2C(=O)Nc1cccc(C(F)(F)F)c1 (centres undefined) | -9 | -1 | 11 | 0.85 | -4 | 55* | 37 | 65*
Cc1ccc2c(c1)C1CN(C)CCC1N2S(=O)(=O)c1ccccc1 (centres undefined) | -14 | -2 | 4 | 2.1 | -1 | -18 | · | ·
O=C1NC(=O)C(=Cc2cn(CCOc3ccc4c(c3)OCO4)c3ccccc23)C(=O)N1 | -12 | 11 | 42 | -0.43 | 31* | 59* | 24 | · | XBP1 UPR conf=79*
O=C1C(=O)c2cccc3cccc1c23 | -17 | 4 | 18 | -0.56 | 19 | 33 | · | ·
O=c1[nH]c(O)c(/C=C2/C=CC(c3cc(Cl)ccc3Cl)=N2)c(=O)[nH]1 | · | 13 | -23 | 3.2 | 68* | 46 | · | · | XBP1 UPR conf=111*
c1ccc2c(c1)Sc1ccccc1N2CC1CN2CCC1CC2 (centres undefined) | -10 | 0 | 5 | 0.32 | 2 | 75* | 44* | 84*
CNCC(O)c1cccc(OC(=O)c2ccccc2C)c1 (centres undefined) | -15 | 3 | -7 | 1.2 | 1 | 0 | · | ·
O=c1c2ccccc2nc(/C=C/c2ccccc2O)n1-c1ccccc1O | · | 3 | -201 | · | -5 | 82* | 56* | 63*
COc1ccc(-c2nc3ccccc3c(=O)n2-c2ccc(OC)cc2)cc1 | 1 | 1 | -7 | -1.2 | 0 | -8 | · | ·
